# Test results as given in ChEMBL document CHEMBL1150387, “Development and experimental validation of a docking strategy for the generation of kinase-targeted libraries” (J Med Chem, 2008).
# Assays:
# [1] = Inhibition of IRK at 10 uM by HTRF assay relative to control
# Outline: (§1)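 HTRF kinase assay, one panel of kinases. Inhibitor stock 50 µM in 100% DMSO; tested at 10 µM. ATP and substrate at final levels near Km. Final buffer: 50 mM Hepes/NaOH pH 7.4, 40 µM Na3VO4, 0.005% Tween-20, 1 mM DTT, MnCl2 or MgCl2 at kinase-dependent levels. Started by adding ATP/substrate. Reaction run at room temperature, time varied by kinase. Detection mix in 50 mM Hepes pH 7.4, 0.1% BSA, 150 mM KF, incubated ≥1 h at room temperature. Activity expressed as % of uninhibited control; n=2.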
# [2] = biological target: Vascular endothelial growth factor receptor 1 (Homo sapiens) (UniProt P17948); test: Inhibition of FLT1 at 10 uM by HTRF assay relative to control; outline: as §1
# [3] = biological target: Fibroblast growth factor receptor 1 (Homo sapiens) (UniProt P11362); test: Inhibition of FGFR1 at 10 uM by HTRF assay relative to control; outline: as §1
# Sequence of Fibroblast growth factor receptor 1 (Homo sapiens) (P11362 22-822 limits assumed): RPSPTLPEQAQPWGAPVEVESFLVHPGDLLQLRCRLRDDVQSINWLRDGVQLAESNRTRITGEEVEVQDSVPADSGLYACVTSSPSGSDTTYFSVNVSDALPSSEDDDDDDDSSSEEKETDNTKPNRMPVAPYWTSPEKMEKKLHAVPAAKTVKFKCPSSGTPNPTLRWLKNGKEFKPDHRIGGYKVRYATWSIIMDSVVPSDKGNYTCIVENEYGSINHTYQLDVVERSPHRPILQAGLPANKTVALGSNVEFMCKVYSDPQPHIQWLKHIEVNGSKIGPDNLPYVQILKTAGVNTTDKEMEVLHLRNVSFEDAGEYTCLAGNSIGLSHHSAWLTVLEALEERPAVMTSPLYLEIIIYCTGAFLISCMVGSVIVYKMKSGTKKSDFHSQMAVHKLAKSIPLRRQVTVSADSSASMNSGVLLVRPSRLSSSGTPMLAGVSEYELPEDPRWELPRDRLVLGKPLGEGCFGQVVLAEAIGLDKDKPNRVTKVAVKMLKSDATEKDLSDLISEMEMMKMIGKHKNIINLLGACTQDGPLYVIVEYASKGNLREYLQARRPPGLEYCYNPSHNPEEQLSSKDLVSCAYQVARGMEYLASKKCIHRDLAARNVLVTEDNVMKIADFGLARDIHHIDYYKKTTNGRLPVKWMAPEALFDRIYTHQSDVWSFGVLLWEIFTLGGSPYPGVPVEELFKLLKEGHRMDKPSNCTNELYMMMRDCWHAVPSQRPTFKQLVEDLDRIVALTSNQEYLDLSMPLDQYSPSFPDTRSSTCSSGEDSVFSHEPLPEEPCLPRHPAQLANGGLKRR
# [4] = biological target: Mitogen-activated protein kinase 14 (Homo sapiens) (UniProt Q16539); test: Inhibition of p38alpha at 10 uM by HTRF assay relative to control; outline: as §1
# Sequence of Mitogen-activated protein kinase 14 (Homo sapiens) (Q16539 whole entry): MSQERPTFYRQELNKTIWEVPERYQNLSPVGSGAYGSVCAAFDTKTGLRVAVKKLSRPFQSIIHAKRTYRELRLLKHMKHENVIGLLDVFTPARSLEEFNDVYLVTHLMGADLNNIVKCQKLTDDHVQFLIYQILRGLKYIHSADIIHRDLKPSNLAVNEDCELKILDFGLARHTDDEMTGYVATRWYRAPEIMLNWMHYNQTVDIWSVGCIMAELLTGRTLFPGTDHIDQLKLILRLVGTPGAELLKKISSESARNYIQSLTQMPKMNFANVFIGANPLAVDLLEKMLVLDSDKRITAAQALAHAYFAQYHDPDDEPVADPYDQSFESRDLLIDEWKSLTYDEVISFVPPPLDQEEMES
# [5] = biological target: Mitogen-activated protein kinase 9 (Homo sapiens) (UniProt P45984); test: Inhibition of JNK2 at 10 uM by HTRF assay relative to control; outline: as §1
# Sequence of Mitogen-activated protein kinase 9 (Homo sapiens) (P45984 whole entry, looked up): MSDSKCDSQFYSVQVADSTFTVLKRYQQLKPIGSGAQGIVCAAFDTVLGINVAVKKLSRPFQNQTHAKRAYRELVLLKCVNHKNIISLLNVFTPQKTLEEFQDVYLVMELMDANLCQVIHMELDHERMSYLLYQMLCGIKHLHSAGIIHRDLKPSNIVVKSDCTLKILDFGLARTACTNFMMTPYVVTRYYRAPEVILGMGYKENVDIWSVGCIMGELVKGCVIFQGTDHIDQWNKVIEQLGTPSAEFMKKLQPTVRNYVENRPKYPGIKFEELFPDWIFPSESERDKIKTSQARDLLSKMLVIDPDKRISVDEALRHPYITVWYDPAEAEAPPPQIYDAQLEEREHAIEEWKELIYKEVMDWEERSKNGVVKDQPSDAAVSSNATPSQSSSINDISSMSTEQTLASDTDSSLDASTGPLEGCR
# [6] = biological target: Mitogen-activated protein kinase 8 (Homo sapiens) (UniProt P45983); test: Inhibition of JNK1 at 10 uM by HTRF assay relative to control; outline: as §1
# [7] = biological target: Serine/threonine-protein kinase Chk2 (Homo sapiens) (UniProt O96017); test: Inhibition of CHK2 at 10 uM by HTRF assay relative to control; outline: as §1
# [8] = biological target: Rho-associated protein kinase 2 (Homo sapiens) (UniProt O75116); test: Inhibition of ROCK2 at 10 uM by HTRF assay relative to control; outline: as §1
# Sequence of Rho-associated protein kinase 2 (Homo sapiens) (O75116 whole entry, looked up): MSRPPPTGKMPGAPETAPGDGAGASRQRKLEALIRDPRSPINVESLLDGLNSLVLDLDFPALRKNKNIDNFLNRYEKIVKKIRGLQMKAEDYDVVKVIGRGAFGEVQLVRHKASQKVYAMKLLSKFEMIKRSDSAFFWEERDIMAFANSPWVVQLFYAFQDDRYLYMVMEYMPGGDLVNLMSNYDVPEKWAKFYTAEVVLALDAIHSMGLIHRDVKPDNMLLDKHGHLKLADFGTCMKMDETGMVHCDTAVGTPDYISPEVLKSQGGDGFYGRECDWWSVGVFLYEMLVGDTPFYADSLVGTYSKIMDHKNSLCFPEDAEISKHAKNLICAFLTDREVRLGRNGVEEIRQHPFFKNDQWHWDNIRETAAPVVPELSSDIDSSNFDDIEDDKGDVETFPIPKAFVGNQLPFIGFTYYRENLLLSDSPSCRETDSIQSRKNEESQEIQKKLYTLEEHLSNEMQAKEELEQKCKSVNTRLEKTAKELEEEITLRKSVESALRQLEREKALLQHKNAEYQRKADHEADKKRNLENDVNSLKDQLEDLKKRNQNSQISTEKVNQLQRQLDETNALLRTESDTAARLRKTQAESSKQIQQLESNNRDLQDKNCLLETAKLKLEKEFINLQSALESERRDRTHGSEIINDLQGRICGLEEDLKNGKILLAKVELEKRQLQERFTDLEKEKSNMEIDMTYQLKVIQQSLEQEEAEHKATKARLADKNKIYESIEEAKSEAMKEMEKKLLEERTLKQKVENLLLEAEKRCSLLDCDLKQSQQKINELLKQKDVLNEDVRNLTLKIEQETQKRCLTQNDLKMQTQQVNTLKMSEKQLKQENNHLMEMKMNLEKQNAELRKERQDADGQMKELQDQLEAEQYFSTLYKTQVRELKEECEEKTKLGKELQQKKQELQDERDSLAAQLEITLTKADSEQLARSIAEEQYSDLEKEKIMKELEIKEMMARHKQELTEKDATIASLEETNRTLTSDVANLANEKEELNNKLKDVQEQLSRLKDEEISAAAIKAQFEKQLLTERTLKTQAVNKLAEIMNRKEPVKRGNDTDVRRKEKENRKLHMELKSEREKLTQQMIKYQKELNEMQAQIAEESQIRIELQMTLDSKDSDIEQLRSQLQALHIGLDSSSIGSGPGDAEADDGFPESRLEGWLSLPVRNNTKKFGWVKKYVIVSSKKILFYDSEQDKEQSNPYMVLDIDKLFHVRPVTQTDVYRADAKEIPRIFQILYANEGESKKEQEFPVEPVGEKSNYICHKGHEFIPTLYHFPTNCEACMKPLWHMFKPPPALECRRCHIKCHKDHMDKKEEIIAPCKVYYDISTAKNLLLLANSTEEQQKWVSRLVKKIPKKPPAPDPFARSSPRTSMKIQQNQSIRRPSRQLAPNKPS
# [9] = biological target: Ribosomal protein S6 kinase beta-1 (Homo sapiens) (UniProt P23443); test: Inhibition of p70S6K at 10 uM by HTRF assay relative to control; outline: as §1
# [10] = biological target: RAC-alpha serine/threonine-protein kinase (Homo sapiens) (UniProt P31749); test: Inhibition of AKT1/PKBalpha at 10 uM by HTRF assay relative to control; outline: as §1
# Sequence of RAC-alpha serine/threonine-protein kinase (Homo sapiens) (P31749 whole entry): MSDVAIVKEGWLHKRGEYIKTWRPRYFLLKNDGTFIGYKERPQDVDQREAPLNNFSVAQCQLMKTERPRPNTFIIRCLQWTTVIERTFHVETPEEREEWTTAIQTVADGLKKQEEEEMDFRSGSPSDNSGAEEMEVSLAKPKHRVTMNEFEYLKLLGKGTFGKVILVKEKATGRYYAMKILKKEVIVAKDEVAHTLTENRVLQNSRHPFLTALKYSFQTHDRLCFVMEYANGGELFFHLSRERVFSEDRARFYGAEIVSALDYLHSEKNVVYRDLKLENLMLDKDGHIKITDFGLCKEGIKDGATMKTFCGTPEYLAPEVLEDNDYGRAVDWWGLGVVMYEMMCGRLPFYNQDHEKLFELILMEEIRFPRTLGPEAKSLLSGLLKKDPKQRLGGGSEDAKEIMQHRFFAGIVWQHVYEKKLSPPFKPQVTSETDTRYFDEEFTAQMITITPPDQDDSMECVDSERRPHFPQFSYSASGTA
# [11] = biological target: Tyrosine-protein kinase Lck (Homo sapiens) (UniProt P06239); test: Inhibition of Lck at 10 uM by HTRF assay relative to control; outline: as §1
# [12] = biological target: Tyrosine-protein kinase Lyn (Homo sapiens) (UniProt P07948); test: Inhibition of Lyn at 10 uM by HTRF assay relative to control; outline: as §1
# [13] = biological target: T1, Tyrosine-protein kinase JAK3 (Homo sapiens) (UniProt P52333); test: Inhibition of JAK3 at 10 uM by HTRF assay relative to control; outline: as §1
# T1 sequence (whole entry): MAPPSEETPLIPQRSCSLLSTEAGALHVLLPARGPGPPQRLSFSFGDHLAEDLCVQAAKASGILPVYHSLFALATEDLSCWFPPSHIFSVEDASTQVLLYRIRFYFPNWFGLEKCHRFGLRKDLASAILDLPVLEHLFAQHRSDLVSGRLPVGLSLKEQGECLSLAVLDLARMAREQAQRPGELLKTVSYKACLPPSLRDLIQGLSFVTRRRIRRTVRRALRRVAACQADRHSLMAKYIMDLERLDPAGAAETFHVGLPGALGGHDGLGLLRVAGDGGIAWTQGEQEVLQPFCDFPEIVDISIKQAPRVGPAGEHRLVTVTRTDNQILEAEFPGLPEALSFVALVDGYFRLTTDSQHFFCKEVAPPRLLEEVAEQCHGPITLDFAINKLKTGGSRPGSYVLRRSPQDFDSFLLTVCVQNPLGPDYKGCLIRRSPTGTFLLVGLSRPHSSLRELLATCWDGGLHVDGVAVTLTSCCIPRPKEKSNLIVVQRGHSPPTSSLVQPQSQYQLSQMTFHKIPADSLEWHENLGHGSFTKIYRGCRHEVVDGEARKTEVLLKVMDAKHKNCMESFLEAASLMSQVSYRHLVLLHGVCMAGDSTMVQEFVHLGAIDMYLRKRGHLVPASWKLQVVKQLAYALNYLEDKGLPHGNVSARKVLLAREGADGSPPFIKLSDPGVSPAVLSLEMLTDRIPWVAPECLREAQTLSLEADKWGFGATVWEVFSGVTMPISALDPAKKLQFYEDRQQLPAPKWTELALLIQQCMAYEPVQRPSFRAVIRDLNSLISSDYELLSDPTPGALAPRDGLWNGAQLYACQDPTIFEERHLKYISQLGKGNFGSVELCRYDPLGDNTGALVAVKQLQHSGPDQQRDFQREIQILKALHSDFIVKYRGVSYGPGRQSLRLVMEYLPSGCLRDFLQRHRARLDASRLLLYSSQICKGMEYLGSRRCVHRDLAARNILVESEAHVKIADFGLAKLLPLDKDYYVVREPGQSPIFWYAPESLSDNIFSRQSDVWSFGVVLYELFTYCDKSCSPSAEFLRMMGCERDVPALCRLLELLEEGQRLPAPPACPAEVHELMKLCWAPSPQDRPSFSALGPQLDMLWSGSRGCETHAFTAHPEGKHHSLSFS
# [14] = biological target: Protein-tyrosine kinase 6 (Homo sapiens) (UniProt Q13882); test: Inhibition of Brk at 10 uM by HTRF assay relative to control; outline: as §1
# Sequence of Protein-tyrosine kinase 6 (Homo sapiens) (Q13882 whole entry, looked up): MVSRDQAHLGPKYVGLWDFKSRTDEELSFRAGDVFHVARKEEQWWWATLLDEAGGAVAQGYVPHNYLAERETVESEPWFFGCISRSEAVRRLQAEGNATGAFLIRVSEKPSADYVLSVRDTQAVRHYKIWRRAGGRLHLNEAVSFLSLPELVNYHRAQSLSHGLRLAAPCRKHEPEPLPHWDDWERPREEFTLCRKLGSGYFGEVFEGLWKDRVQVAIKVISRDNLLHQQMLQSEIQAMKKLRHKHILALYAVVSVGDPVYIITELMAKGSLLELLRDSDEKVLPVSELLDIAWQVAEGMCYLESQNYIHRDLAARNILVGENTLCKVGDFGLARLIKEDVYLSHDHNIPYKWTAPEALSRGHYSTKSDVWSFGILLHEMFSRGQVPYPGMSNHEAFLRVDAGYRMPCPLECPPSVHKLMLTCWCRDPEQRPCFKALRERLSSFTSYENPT
# [15] = biological target: Tyrosine-protein kinase ABL1 (Homo sapiens) (UniProt P00519); test: Inhibition of Abl at 10 uM by HTRF assay relative to control; outline: as §1
# [16] = biological target: High affinity nerve growth factor receptor (Homo sapiens) (UniProt P04629); test: Inhibition of TrkA at 10 uM by HTRF assay relative to control; outline: as §1
# Sequence of High affinity nerve growth factor receptor (Homo sapiens) (P04629 33-796 limits assumed): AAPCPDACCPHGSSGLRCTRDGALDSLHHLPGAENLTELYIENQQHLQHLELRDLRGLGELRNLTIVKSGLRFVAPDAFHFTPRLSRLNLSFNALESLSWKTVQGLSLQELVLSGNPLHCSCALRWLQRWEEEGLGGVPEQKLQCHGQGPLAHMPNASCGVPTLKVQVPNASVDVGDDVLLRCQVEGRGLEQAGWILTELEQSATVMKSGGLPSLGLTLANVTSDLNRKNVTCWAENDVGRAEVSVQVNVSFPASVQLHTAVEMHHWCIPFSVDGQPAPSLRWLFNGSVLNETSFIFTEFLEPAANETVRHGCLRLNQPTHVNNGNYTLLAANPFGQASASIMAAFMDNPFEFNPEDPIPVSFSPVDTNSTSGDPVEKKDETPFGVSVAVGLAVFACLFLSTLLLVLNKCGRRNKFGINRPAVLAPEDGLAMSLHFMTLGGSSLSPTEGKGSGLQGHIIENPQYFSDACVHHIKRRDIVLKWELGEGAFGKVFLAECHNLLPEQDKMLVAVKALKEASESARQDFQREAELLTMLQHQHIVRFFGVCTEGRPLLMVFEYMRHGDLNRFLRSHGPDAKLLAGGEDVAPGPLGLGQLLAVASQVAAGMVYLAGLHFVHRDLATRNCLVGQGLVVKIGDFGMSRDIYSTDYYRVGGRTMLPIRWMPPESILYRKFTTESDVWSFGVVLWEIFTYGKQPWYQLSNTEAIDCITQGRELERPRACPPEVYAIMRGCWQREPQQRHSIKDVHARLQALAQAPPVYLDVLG
# [17] = biological target: Vascular endothelial growth factor receptor 2 (Homo sapiens) (UniProt P35968); test: Inhibition of KDR at 10 uM by HTRF assay relative to control; outline: as §1
Compound,inhibition [1],inhibition [2],inhibition [3],inhibition [4],inhibition [5],inhibition [6],inhibition [7],inhibition [8],inhibition [9],inhibition [10],inhibition [11],inhibition [12],inhibition [13],inhibition [14],inhibition [15],inhibition [16],inhibition [17]
O=C(NC1Cc2ccccc2C1)c1cccc(Nc2ccnc(N3CCN(c4ccccc4)CC3)n2)c1,0%,0%,2%,1%,3%,0%,1%,1%,9%,2%,0%,4%,0%,0%,11%,5%,6%
CN(C)c1ccc(C(=O)N2CCN(c3ncnc4c3CN(Cc3ccccc3)CC4)CC2)c2ccccc12,0%,0%,19%,4%,1%,6%,6%,0%,3%,4%,0%,0%,7%,0%,8%,7%,3%
Cc1cccc(N(C)c2cc(Nc3cccc(C(=O)NCc4ccc(N(C)C)cc4)c3)ncn2)c1,0%,21%,3%,0%,4%,0%,0%,0%,3%,0%,0%,9%,11%,3%,11%,8%,0%
Cc1cccc(Nc2nccc(Nc3cccc(C(=O)NCc4ccc(N(C)C)cc4)c3)n2)c1,0%,0%,20%,0%,4%,0%,0%,4%,9%,1%,0%,9%,6%,33%,11%,7%,11%
COc1cccc(Nc2cc(Nc3cccc(C(=O)N(C)CCc4ccccn4)c3)nc(N)n2)c1,6%,15%,7%,5%,9%,19%,4%,2%,8%,1%,0%,9%,18%,21%,8%,9%,7%
COC[C@@H]1CCCN1C(=O)C1CCCN1c1cc(Nc2cccc(Br)c2)ncn1 (some centres not stated),0%,0%,0%,0%,0%,0%,3%,0%,3%,0%,0%,0%,8%,3%,7%,8%,0%
Cc1cccc(Nc2nccc3c2CN(C(=O)c2cc(C)n(C)c2C)CC3)c1,0%,0%,0%,0%,3%,0%,0%,0%,6%,0%,0%,6%,0%,13%,0%,4%,0%
Cc1cccc(N(C)c2cc(Nc3cccc(C(=O)N4CCCC5CCCCC54)c3)ncn2)c1 (configuration not stated),0%,8%,0%,0%,0%,2%,2%,0%,12%,6%,0%,9%,0%,32%,13%,12%,0%
CN(C)CC(C)(C)CNC(=O)[C@@H]1CCCN1c1nccc(Nc2ccccc2)n1,0%,12%,4%,0%,2%,0%,0%,0%,13%,0%,0%,13%,0%,4%,0%,6%,5%

# Continued, values first:
inhibition [1],inhibition [2],inhibition [3],inhibition [4],inhibition [5],inhibition [6],inhibition [7],inhibition [8],inhibition [9],inhibition [10],inhibition [11],inhibition [12],inhibition [13],inhibition [14],inhibition [15],inhibition [16],inhibition [17],Compound
0%,0%,5%,2%,3%,2%,0%,0%,11%,0%,0%,3%,10%,0%,5%,5%,0%,Cc1ccc(CN2CCN(c3nccc(C(C#N)c4ccccn4)n3)CC2)cc1 (configuration not stated)
0%,0%,0%,10%,5%,11%,0%,1%,11%,2%,0%,1%,0%,0%,6%,7%,13%,Nc1nc(Nc2ccc(C(=O)NCCc3ccncc3)cc2)cc(N2CCOCC2)n1
0%,5%,0%,0%,3%,0%,0%,0%,11%,0%,0%,2%,0%,7%,10%,9%,5%,Cc1cccc(N(C)c2cc(Nc3cccc(C(=O)N(CC(C)C)CC(C)C)c3)ncn2)c1
0%,3%,30%,5%,4%,0%,0%,0%,9%,2%,10%,14%,7%,11%,49%,10%,31%,Cc1cccc(N(C)c2cc(Nc3cccc(C(=O)N(C)CCc4ccccn4)c3)ncn2)c1
0%,0%,0%,12%,1%,0%,0%,0%,5%,0%,0%,1%,0%,10%,0%,5%,1%,Nc1nc(Nc2ccccc2)cc(N2CCC(C(=O)NCCc3ccccn3)CC2)n1
0%,0%,5%,20%,22%,24%,0%,0%,8%,0%,24%,27%,3%,12%,71%,7%,26%,Cc1cccc(N(C)c2cc(Nc3cccc(C(=O)NCCCn4ccnc4)c3)ncn2)c1
0%,0%,0%,1%,2%,0%,0%,0%,12%,0%,0%,3%,9%,5%,0%,7%,0%,COc1ccc(-c2noc(CN3CCN(c4cc(Nc5cccc(O)c5)ncn4)CC3)n2)cc1
